This passage reports MIC results from ChEMBL document CHEMBL1687909, “Design, synthesis, and biological evaluation of new cinnamic derivatives as antituberculosis agents” (J Med Chem, 2011).

The MIC is the lowest concentration that inhibits growth of the organism.

Structures are written as SMILES. In brackets after ≈: the same amount, converted by molar mass.

Assay [1] relates to Mycobacterium tuberculosis. The experiment in a line: Antituberculosis activity against Mycobacterium tuberculosis MYC5165 harboring InhA mutant gene after 7 days by MTT assay. The assay is classed as functional. In a few lines: (§1)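 Colorimetric MTT microassay: serial 2-fold dilutions from DMSO stocks in Middlebrook 7H9 broth, bacterial suspension in 7H9 added. After 6 days, MTT (1 mg/mL) added; 1 day later solubilization buffer, OD 570 nm. MIC = lowest concentration inhibiting growth, untreated bacilli as growth control.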
For orientation: Tetrazolium dyes change colour on reduction, which living cells bring about.

In assay [2] the test system is Mycobacterium tuberculosis. The experiment in a line: Antituberculosis activity against Mycobacterium tuberculosis 1400 harboring KatG mutant gene after 7 days by MTT assay. It is filed as functional. In a few lines:
as §1

`CC(C)=CCOc1ccc(/C=C/C(=O)NNC(=O)c2ccncc2)cc1`: the MIC is 27 µM (≈ 9.49 µg/mL) in assay [1] and 68 µM (≈ 23.9 µg/mL) in assay [2].

Consider `CC(C)=CCOc1ccc(/C=C/c2nnc3c4ccccc4cnn23)cc1`, for which the values for the MIC in assay [1] and in assay [2] were 0.2 µM (≈ 0.0713 µg/mL) and 0.4 µM (≈ 0.143 µg/mL), respectively.

`COc1ccc(/C=C/C(=O)NNC(=O)c2ccncc2)cc1`: the MIC in assay [1] was 16 µM (≈ 4.76 µg/mL); in assay [2], 320 µM (≈ 95.1 µg/mL).

For `O=C(O)c1cn(C2CC2)c2cc(N3CCNCC3)c(F)cc2c1=O` [CIPROFLOXACIN], the MIC in assay [1] and in assay [2] was 5 µM (≈ 1.66 µg/mL) throughout.

In the case of `NNC(=O)c1ccncc1` [ISONIAZID], the MIC in assay [1] stood at 18 µM (≈ 2.47 µg/mL); in assay [2] it was 729 µM (≈ 100 µg/mL).
